# Assay results as given in ChEMBL document CHEMBL3232828, “A potential CARB-pharmacophore for antineoplastic activity: part 1” (2014).
# What was measured:
# Type in all cases: functional
# A549 [1] = test: Cytotoxicity against hormone-independent human A549 cells at 8 mM after 12 hrs by CCK-8 assay
# Summary of the method: (§1)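 A549 adherent cells in DMEM with FBS and penicillin-streptomycin at 37 °C, 5% CO2. Seeded at 1 × 10^4 cells/well and attached for 12 h. Compound applied for 12 h, followed by 3 h in serum-free medium with 10% CCK-8. OD at 450 nm. Viability expressed as 100 × (S−B)/(K−B) relative to untreated cells.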
# A549 [2] = test: Cytotoxicity against hormone-independent human A549 cells at 6 mM after 12 hrs by CCK-8 assay; summary of the method: as §1
# A549 [3] = test: Cytotoxicity against hormone-independent human A549 cells at 4 mM after 12 hrs by CCK-8 assay; summary of the method: as §1
# A549 [4] = test: Cytotoxicity against hormone-independent human A549 cells at 2 mM after 12 hrs by CCK-8 assay; summary of the method: as §1
# LoVo [5] = test: Cytotoxicity against hormone-independent human LoVo cells at 8 mM after 12 hrs by CCK-8 assay
# Summary of the method: (§2)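 For LoVo colorectal adenocarcinoma cells, cultured in DMEM supplemented with FBS and penicillin-streptomycin (37 °C, 5% CO2), 2.5 × 10^4 cells/well were plated 12 h ahead, then treated 12 h. Read-out: CCK-8 (10% in serum-free medium, 3 h), absorbance 450 nm. Percent viability = 100 × (S−B)/(K−B) using blank and control wells.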
# LoVo [6] = test: Cytotoxicity against hormone-independent human LoVo cells at 6 mM after 12 hrs by CCK-8 assay; summary of the method: as §2
# LoVo [7] = test: Cytotoxicity against hormone-independent human LoVo cells at 4 mM after 12 hrs by CCK-8 assay; summary of the method: as §2
# LoVo [8] = test: Cytotoxicity against hormone-independent human LoVo cells at 2 mM after 12 hrs by CCK-8 assay; summary of the method: as §2
# MCF7 [9] = test: Cytotoxicity against hormone-dependent human MCF7 cells at 8 mM after 12 hrs by CCK-8 assay
# Summary of the method: (§3)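 MCF-7 monolayers grown in DMEM plus FBS and penicillin-streptomycin (37 °C, 5% CO2), plated 5 × 10^4 cells/well 12 h before dosing. Exposure 12 h at the listed concentration. Viability measured by WST-8 (CCK-8) reduction: 10% CCK-8 in serum-free medium, 3 h, absorbance 450 nm. Viability% = 100 × (sample−blank)/(control−blank).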
# MCF7 [10] = test: Cytotoxicity against hormone-dependent human MCF7 cells at 4 mM after 12 hrs by CCK-8 assay; summary of the method: as §3
# MCF7 [11] = test: Cytotoxicity against hormone-dependent human MCF7 cells at 2 mM after 12 hrs by CCK-8 assay; summary of the method: as §3
# HeLa [12] = test: Cytotoxicity against hormone-dependent human HeLa cells at 8 mM after 12 hrs by CCK-8 assay
# Summary of the method: (§4)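 HeLa cells (adherent) in F-12K medium with fetal bovine serum and penicillin-streptomycin, 37 °C, 5% CO2. Seeded at 1 × 10^4 cells/well and allowed to form a monolayer for 12 h. Treated 12 h at the stated concentration. Medium then replaced with serum-free medium containing 10% CCK-8 for 3 h. OD read at 450 nm. Viability% = 100 × (S−B)/(K−B) against blank and untreated control.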
# HeLa [13] = test: Cytotoxicity against hormone-dependent human HeLa cells at 6 mM after 12 hrs by CCK-8 assay; summary of the method: as §4
# HeLa [14] = test: Cytotoxicity against hormone-dependent human HeLa cells at 4 mM after 12 hrs by CCK-8 assay; summary of the method: as §4
# HeLa [15] = test: Cytotoxicity against hormone-dependent human HeLa cells at 2 mM after 12 hrs by CCK-8 assay; summary of the method: as §4
# MCF7 [16] = test: Cytotoxicity against hormone-dependent human MCF7 cells at 6 mM after 12 hrs by CCK-8 assay; summary of the method: as §3
# K562 [17] = test: Cytotoxicity against human K562 cells at 8 mM after 12 hrs by CCK-8 assay
# Summary of the method: (§5)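 Suspension K562 cells maintained in RPMI 1640 with FBS and penicillin-streptomycin at 37 °C, 5% CO2. Seeded at 2 × 10^4 cells/well and exposed 12 h at the given concentration. Then incubated 3 h with 10% CCK-8 in serum-free medium. OD 450 nm. Viability% = 100 × (S−B)/(K−B) versus blank and untreated control.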
# K562 [18] = test: Cytotoxicity against human K562 cells at 6 mM after 12 hrs by CCK-8 assay; summary of the method: as §5
# K562 [19] = test: Cytotoxicity against human K562 cells at 4 mM after 12 hrs by CCK-8 assay; summary of the method: as §5
# K562 [20] = test: Cytotoxicity against human K562 cells at 2 mM after 12 hrs by CCK-8 assay; summary of the method: as §5
Structure (SMILES),Activity (A549 [1]),Activity (A549 [2]),Activity (A549 [3]),Activity (A549 [4]),Activity (LoVo [5]),Activity (LoVo [6]),Activity (LoVo [7]),Activity (LoVo [8]),Activity (MCF7 [9]),Activity (MCF7 [10]),Activity (MCF7 [11]),Activity (HeLa [12]),Activity (HeLa [13]),Activity (HeLa [14]),Activity (HeLa [15]),Activity (MCF7 [16]),Activity (K562 [17]),Activity (K562 [18]),Activity (K562 [19]),Activity (K562 [20])
"OCC1(O)SC[C@@H](O)C(O)C1O (single isomer, unassigned)",55%,46%,44%,44%,42%,32%,25%,28%,2%,7%,3%,51%,48%,30%,28%,3%,,,,
OC[C@@]12CO[C@H](O1)[C@H](O)[C@@H](O)[C@H]2O,7%,5%,4%,23%,12%,13%,7%,9%,3%,2%,6%,3%,,4%,4%,5%,,,,
OC[C@H]1SC(O)[C@H](O)[C@@H](O)[C@@H]1O (stereo not given in full),97%,96%,96%,79%,88%,85%,54%,28%,49%,25%,17%,98%,99%,90%,70%,40%,98%,94%,45%,6%
O[C@@H]1[C@@H](O)[C@H](O)[C@]2(CO2)[C@@H](O)[C@H]1O,26%,20%,,,24%,5%,,,66%,46%,22%,7%,2%,,,53%,36%,26%,20%,6%
